Measurements from article PMC4427559 (Drug development and industrial pharmacy, 2015).
≈ marks a conversion by molar mass, not a printed value.

Tests used:
[1] = Solubility in common solvents, shaker method, HPLC; format: physicochemical
[2] = cited from earlier work
[3] = Stability in human plasma at 37 °C; format: in vitro ADME
[4] = Stability in rat plasma at 37 °C; format: in vitro ADME; conditions: male, Sprague Dawley
[5] = cited from earlier work; remark: listed apart in the source
[6] = Solution state pH stability in USP buffers at 37 °C; format: physicochemical; conditions: for Degradation half-life t½: calculated from k
Summary of the method: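 Test compound (1 mg/mL acetonitrile stock) added 1:10 to 0.2 M USP buffers (n = 3) in amber vials. Buffers were HCl (pH 2), acid phthalate (pH 3–4), neutralized phthalate (pH 5), phosphate (pH 6–7) and borate (pH 8–10). Incubation at 37 °C, light-protected. Quantified by isocratic C18 HPLC-UV at 300 nm with warfarin IS. Log % remaining plotted against time; half-lives from first-order kinetics.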

[7] = Plasma protein binding by ultracentrifugation/ultrafiltration; format: in vitro ADME, human; conditions: 37 °C

Oc1ccc(/C=C/c2cc(O)cc(O)c2)cc1 [resveratrol, trans-3,5,4′-trihydroxystilbene]
Solubility ([1]; PEG-400, room temperature (25 °C), mean, n = 3): 373.85 mg/mL (≈ 1640 mM) | Solubility in words ([1]; water): not soluble | Water solubility [2]: 0.05 mg/mL | half-life at 50 µg/mL [3]: 54 h | half-life at 50 µg/mL [4]: 25 h | pKa1 [5]: 8.8 | pKa2 [5]: 9.8 | pKa3 [5]: 11.4 | Original concentration remaining ([6]; acidic and neutral conditions, at 193 h): More than 70% | Degradation rate constant k ([6]; pH 2, hydrochloric acid buffer 0.2 M): 0.000506 h⁻¹ | Degradation rate constant k ([6]; pH 3, acid phthalate buffer 0.2 M): 0.000353 h⁻¹ | Degradation rate constant k ([6]; pH 4, acid phthalate buffer 0.2 M): 0.000151 h⁻¹ | Degradation rate constant k ([6]; pH 5, neutralized phthalate buffer 0.2 M): 0.00011 h⁻¹ | Degradation rate constant k ([6]; pH 6, phosphate buffer 0.2 M): 0.000147 h⁻¹ | Degradation half-life t½ ([6]; pH 6, phosphate buffer 0.2 M): 195.5 days | Degradation rate constant k ([6]; pH 7, phosphate buffer 0.2 M): 0.00247 h⁻¹ | Resveratrol remaining ([6]; pH 8, 9 or 10, at 50 and 80 h): Less than 2% | Degradation rate constant k ([6]; pH 8, borate buffer 0.2 M): 0.0488 h⁻¹ | Degradation rate constant k ([6]; pH 9, borate buffer 0.2 M): 0.4000 h⁻¹ | Degradation half-life t½ ([6]; pH 9, borate buffer 0.2 M): 0.0722 days | Degradation rate constant k ([6]; pH 10, borate buffer 0.2 M): 0.0335 h⁻¹ | Bound fraction (%) ±standard deviation (n = 6) ([7]; human plasma spiked at 5 µg/mL): 98.2 ± 0.41% | Bound fraction (%) ±standard deviation (n = 6) ([7]; human plasma spiked at 12.5 µg/mL): 98.5 ± 0.23% | Bound fraction (%) ±standard deviation (n = 6) ([7]; human plasma spiked at 25 µg/mL): 98.3 ± 0.33% | Plasma protein binding (mean) ([7]; human plasma, over 5, 12.5 and 25 µg/mL): 98% | fraction unbound at 30 min ([7]; human, human plasma, Plasma protein binding (mean), over 5, 12.5 and 25 µg/mL): 0.017
